In ChEMBL document CHEMBL3804761, “Synthesis of a stable and orally bioavailable englerin analogue” (Bioorg Med Chem Lett, 2016):
Active and inactive are the calls of the source. No cut-off for these calls is given here.

Key:
786-0 = assay: Growth inhibition of human 786-0 cells incubated for 48 hrs by sulforhodamine B assay; format: functional; conditions: 786-0, 48 h; for TGI: read-out: pTGI (converted)
How it was run: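 NCI 60-cell-line panel, standard protocol. Cells exposed to compound for two days, growth read by sulforhodamine B staining. Tested at five 10-fold dilutions, top concentration 100 µM, to give dose-response curves.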

[1] = AUClast in mouse at 20 mg/kg, po administered through gavage up to 8 hrs by LC-MS/MS analysis; format: ADME, organism-based; set-up: time < 8 hr, dose 20 mg/kg, route oral; conditions: in vivo
How it was run: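 Mice received 20 mg/kg by oral gavage as a 20 mg/mL solution in Labrasol. Two mice were sacrificed at each of 5 min, 15 min, 1 h, 4 h and 8 h, ten mice in total. Plasma was precipitated with acetonitrile containing lorazepam internal standard and analysed by C18 UPLC-MS/MS, calibrated over 5-500 ng/mL. AUClast was calculated from these time points.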

[2] = molecular target: Protein kinase C (PKC) (Homo sapiens) (UniProt O94806+P41743+P17252+P05129+Q05655+P05771+Q05513+Q02156+P24723+Q15139+Q04759); assay: Activation of PKC in human 786-0 cells at 1 uM; format: cell-based
EKVX [3] = assay: Growth inhibition of human EKVX cells assessed as cell growth at 10 uM incubated for 48 hrs by sulforhodamine B assay relative to control; format: functional; conditions: read-out: Activity
How it was run: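 Run in the standard NCI 60-cell-line screen. Cells were exposed to drug for two days, and the read-out was sulforhodamine B staining. Compound was tested at a single final concentration of 10 µM in every line, and results are reported as growth percent.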

EKVX [4] = assay: Growth inhibition of human EKVX cells incubated for 48 hrs by sulforhodamine B assay; format: functional
How it was run: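 Run in the NCI 60-cell-line protocol, with 2-day drug exposure and sulforhodamine B read-out. Dose-response testing used five 10-fold dilutions starting from a high concentration of 100 µM.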

[5] = Toxicity in po dosed mouse administered through gavage; format: organism-based; conditions: in vivo
[6] = Plasma concentration in mouse at 100 mg/kg, po administered through gavage after 30 mins by LC-MS/MS analysis; format: ADME, organism-based
How it was run: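 Oral gavage to mice in Labrasol vehicle (compound dissolved directly at 20 mg/mL); dose groups 5, 10, 50 and 100 mg/kg. Plasma sampled 30 min after dosing. Analysis by HPLC-MS/MS: acetonitrile protein precipitation with lorazepam internal standard, C18 UPLC column, calibration range 5-500 ng/mL.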

[7] = Plasma concentration in mouse at 20 mg/kg, po administered through gavage after 0.083 hrs by LC-MS/MS analysis; format: ADME, organism-based
How it was run: (§1)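 Ten mice given 20 mg/kg by oral gavage in Labrasol (20 mg/mL solution). Two mice sacrificed at each of 5 min, 15 min, 1 h, 4 h and 8 h. Plasma measured by LC-MS/MS after acetonitrile precipitation with lorazepam internal standard on a C18 UPLC column (calibration 5-500 ng/mL). Mean of two animals per time point.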

[8] = Plasma concentration in mouse at 20 mg/kg, po administered through gavage after 0.25 hrs by LC-MS/MS analysis; format: ADME, organism-based; how it was run: as §1
[9] = Plasma concentration in mouse at 20 mg/kg, po administered through gavage after 1 hr by LC-MS/MS analysis; format: ADME, organism-based; how it was run: as §1
[10] = Plasma concentration in mouse at 20 mg/kg, po administered through gavage after 4 hrs by LC-MS/MS analysis; format: ADME, organism-based; how it was run: as §1
[11] = Plasma concentration in mouse at 20 mg/kg, po administered through gavage after 8 hrs by LC-MS/MS analysis; format: ADME, organism-based; how it was run: as §1

Compound	GI50 (786-0) [µM]	LC50 (786-0) [µM]	TGI (786-0) [µM]	AUC(0-t) at 8 h [1] [µg·h/mL]	Activity [2]	growth at 10 µM (EKVX [3]) [%]	GI50 (EKVX [4]) [µM]	CC50 (EKVX [4]; read-out: pLC50 (the source's name) (converted)) [µM]	TGI (EKVX [4]; read-out: pTGI) [µM]	MTD [5] [mg/kg]	concentration at 0.5 h [6] [µg/mL]	concentration at 0.083 h [7] [µg/mL]	concentration at 0.25 h [8] [µg/mL]	concentration at 1 h [9] [µg/mL]	concentration at 4 h [10] [µg/mL]	concentration at 8 h [11] [µg/mL]
CC(C)[C@@]12C[C@@H](NC(=O)CO)[C@@](C)(O1)[C@@H]1CC[C@@H](C)[C@H]1[C@@H]2OC(=O)/C=C/C1CCCCC1	> 44.7	> 44.7	> 44.7	–	–	–	–	–	–	–	–	–	–	–	–	–
CC(C)[C@@]12C[C@@H](NC(=O)CO)[C@@](C)(O1)[C@@H]1CC[C@@H](C)[C@H]1[C@@H]2OC(=O)c1ccc2ccccc2c1	13.8	56.2	28.2	–	–	–	–	–	–	–	–	–	–	–	–	–
C/C(=C\C(=O)O[C@H]1[C@@H]2[C@H](C)CC[C@H]2[C@]2(C)O[C@@]1(C(C)C)C[C@H]2NC(=O)CO)c1ccccc1	33.9	> 100	> 100	–	–	–	–	–	–	–	–	–	–	–	–	–
CC(C)[C@@]12C[C@@H](NC(=O)CO)[C@@](C)(O1)[C@@H]1CC[C@@H](C)[C@H]1[C@@H]2OC(=O)/C=C/c1ccccc1	3.63	> 50.1	24	0.524	inactive	69	11.2	> 50.1	> 50.1	50	≤ 0.7	0.01	0.0407	0.0732	0.059	0.0678
